ChEMBL document CHEMBL4354837 (J Med Chem, 2020)
The source made the active and inactive calls. The calls are words filed in the database; no cut-off is given here. Square brackets hold non-standard residues; d marks the D form. Peptide text beside a SMILES is read from it. Dap = NC[C@H](N)C(=O)O

What was measured:
Melanocortin receptor 4 [1] = target: T1, Melanocortin receptor 4 (Homo sapiens, UniProt P32245); test: Inverse agonist activity at human melanocortin receptor 4 expressed in HEK293 cells assessed as inhibition of basal cAMP accumulation incubated for 2 hrs by cAMP Alpha-screen assay; assay type: functional, cell-based
T1 sequence (P32245 whole entry): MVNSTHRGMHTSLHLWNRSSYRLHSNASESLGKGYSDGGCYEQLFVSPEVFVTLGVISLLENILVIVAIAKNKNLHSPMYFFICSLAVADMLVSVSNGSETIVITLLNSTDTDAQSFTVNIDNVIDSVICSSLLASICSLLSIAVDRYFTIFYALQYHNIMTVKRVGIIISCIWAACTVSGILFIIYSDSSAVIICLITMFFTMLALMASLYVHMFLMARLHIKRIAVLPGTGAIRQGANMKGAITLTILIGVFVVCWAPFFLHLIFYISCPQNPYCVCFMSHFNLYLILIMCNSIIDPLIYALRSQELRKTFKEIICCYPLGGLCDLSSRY
How it was run: (§1)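 AlphaScreen cAMP assay in stably transfected HEK293 cells, with 10,000 cells/well in IBMX-containing HBSS/HEPES buffer pH 7.4. Peptide alone, up to 100 μM, 2 h at room temperature in the dark, then 2 h lysis/detection. Inverse agonism taken as percent decrease of cAMP from basal, relative to maximal NDP-MSH signal, at 100 μM. Duplicates, three independent experiments.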

[2] = target: Melanocyte-stimulating hormone receptor (Mus musculus) (UniProt Q01727); test: Agonist activity at mouse melanocortin receptor 1 expressed in HEK293 cells assessed as stimulation of cAMP accumulation at 100 uM incubated for 2 hrs by cAMP Alpha-screen assay relative to control; assay type: functional, cell-based
Sequence of Melanocyte-stimulating hormone receptor (Mus musculus) (Q01727 whole entry, looked up): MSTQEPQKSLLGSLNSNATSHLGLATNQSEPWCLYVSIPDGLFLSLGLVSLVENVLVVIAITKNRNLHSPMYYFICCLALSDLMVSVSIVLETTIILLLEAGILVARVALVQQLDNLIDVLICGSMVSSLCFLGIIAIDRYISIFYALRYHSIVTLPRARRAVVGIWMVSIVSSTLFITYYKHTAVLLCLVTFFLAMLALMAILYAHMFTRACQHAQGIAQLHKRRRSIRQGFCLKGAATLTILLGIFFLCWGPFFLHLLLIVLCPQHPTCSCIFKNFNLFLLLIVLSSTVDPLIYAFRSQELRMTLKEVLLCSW

Melanocortin receptor 3 [3] = target: T2, Melanocortin receptor 3 (Mus musculus, UniProt P33033); test: Agonist activity at mouse melanocortin receptor 3 expressed in HEK293 cells assessed as stimulation of cAMP accumulation incubated for 2 hrs by cAMP Alpha-screen assay; assay type: functional, cell-based
T2 sequence (P33033 whole entry): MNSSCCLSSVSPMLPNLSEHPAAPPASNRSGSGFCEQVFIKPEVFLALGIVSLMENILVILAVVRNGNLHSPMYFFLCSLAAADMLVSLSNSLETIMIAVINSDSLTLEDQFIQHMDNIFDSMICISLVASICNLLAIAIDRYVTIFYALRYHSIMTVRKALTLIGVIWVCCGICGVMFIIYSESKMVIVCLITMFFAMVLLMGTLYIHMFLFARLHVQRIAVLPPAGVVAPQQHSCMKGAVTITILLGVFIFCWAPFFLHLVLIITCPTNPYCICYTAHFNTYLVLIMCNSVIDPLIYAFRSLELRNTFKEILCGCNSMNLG

Melanocortin receptor 3 [4] = target: T2, Melanocortin receptor 3; test: Antagonist activity at mouse melanocortin receptor 3 expressed in HEK293 cells assessed as inhibition of NDP-MSH-induced cAMP accumulation incubated for 2 hrs by cAMP Alpha-screen assay based Schild analysis; assay type: functional, cell-based; settings: read-out: pA2 (converted)
How it was run: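 NDP-MSH (10−6 to 10−12) plus antagonist at 10,000, 5,000, 1,000 and 500 nM, 2 h dark at room temperature. AlphaScreen cAMP read after lysis/bead step 2 h. Schild pA2; duplicates, at least three independent experiments.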

Melanocortin receptor 4 [5] = target: T3, Melanocortin receptor 4 (Mus musculus, UniProt P56450); test: Agonist activity at mouse melanocortin receptor 4 expressed in HEK293 cells assessed as stimulation of cAMP accumulation incubated for 2 hrs by cAMP Alpha-screen assay; assay type: functional, cell-based
T3 sequence (P56450 whole entry): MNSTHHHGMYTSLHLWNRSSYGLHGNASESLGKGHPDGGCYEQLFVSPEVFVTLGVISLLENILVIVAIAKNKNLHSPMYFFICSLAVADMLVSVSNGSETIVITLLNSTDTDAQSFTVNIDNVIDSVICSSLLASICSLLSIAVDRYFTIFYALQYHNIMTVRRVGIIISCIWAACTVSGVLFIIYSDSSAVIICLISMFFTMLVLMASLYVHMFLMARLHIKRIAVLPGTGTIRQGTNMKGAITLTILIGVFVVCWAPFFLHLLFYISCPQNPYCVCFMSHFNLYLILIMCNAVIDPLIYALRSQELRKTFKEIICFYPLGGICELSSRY

Melanocortin receptor 5 [6] = target: T4, Melanocortin receptor 5 (Mus musculus, UniProt P41149); test: Agonist activity at mouse melanocortin receptor 5 expressed in HEK293 cells assessed as stimulation of cAMP accumulation incubated for 2 hrs by cAMP Alpha-screen assay; assay type: functional, cell-based
T4 sequence (P41149 whole entry): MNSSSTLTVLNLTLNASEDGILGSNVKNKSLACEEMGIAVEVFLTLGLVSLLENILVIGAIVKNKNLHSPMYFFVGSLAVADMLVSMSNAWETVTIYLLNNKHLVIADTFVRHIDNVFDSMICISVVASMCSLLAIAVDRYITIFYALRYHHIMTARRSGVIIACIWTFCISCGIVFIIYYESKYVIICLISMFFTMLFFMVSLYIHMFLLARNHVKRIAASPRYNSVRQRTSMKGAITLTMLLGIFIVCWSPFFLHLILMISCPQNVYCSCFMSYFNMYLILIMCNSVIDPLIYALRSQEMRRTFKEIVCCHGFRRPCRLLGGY

[7] = target: Melanocyte-stimulating hormone receptor (Mus musculus, UniProt Q01727); test: Displacement of [125I]-NDP-MSH from mouse melanocortin receptor 1 expressed in HEK293 cell mebranes incubated for 1 hr by automatic gamma counting method; assay type: cell-based
Sequence of Melanocyte-stimulating hormone receptor (Q01727 whole entry): as the sequence (Q01727 whole entry, looked up) above
How it was run: (§2)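 Cells washed, lysed 10 min with 0.1 M NaOH/1% Triton X-100, then gamma-counted. Specific binding defined with unlabelled NDP-MSH and normalized to it. Duplicate wells, two experiments. IC50 by non-linear fit. Fold difference taken relative to the Asn-parent macrocycle control.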

Melanocortin receptor 3 [8] = target: T2, Melanocortin receptor 3; test: Displacement of [125I]-NDP-MSH from mouse melanocortin receptor 3 expressed in HEK293 cell mebranes incubated for 1 hr by automatic gamma counting method; assay type: cell-based
[9] = target: Melanocortin receptor 4 (Mus musculus) (UniProt P56450); test: Ratio of IC50 for MDE6-82-3c to IC50 for test compound for displacement of [125I]-NDP-MSH from mouse melanocortin receptor 4 expressed in HEK293 cell mebranes incubated for 1 hr by automatic gamma counting method; how it was run: as §2
Sequence of Melanocortin receptor 4 (Mus musculus) (P56450 whole entry): as the sequence (P56450 whole entry) above

Melanocortin receptor 5 [10] = target: T4, Melanocortin receptor 5; test: Displacement of [125I]-NDP-MSH from mouse melanocortin receptor 5 expressed in HEK293 cell mebranes incubated for 1 hr by automatic gamma counting method; assay type: cell-based
Melanocortin receptor 4 [11] = target: T1, Melanocortin receptor 4; test: Ratio of IC50 for MDE6-82-3c to IC50 for test compound for displacement of [125I]-NDP-MSH from human melanocortin receptor 4 expressed in HEK293 cell membranes incubated for 1 hr by automatic gamma counting method; how it was run: as §2
[12] = target: Melanocyte-stimulating hormone receptor (Mus musculus) (UniProt Q01727); test: Ratio of IC50 for MDE6-82-1c to IC50 for test compound for displacement of [125I]-NDP-MSH from mouse melanocortin receptor 1 […] incubated for 1 hr by automatic gamma counting method
[13] = target: Melanocortin receptor 3 (Mus musculus) (UniProt P33033); test: Ratio of IC50 for MDE6-82-1c to IC50 for test compound for displacement of [125I]-NDP-MSH from mouse melanocortin receptor 3 expressed in HEK293 cell mebranes incubated for 1 hr by automatic gamma counting method
Sequence of Melanocortin receptor 3 (Mus musculus) (P33033 whole entry): as the sequence (P33033 whole entry) above
How it was run: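 Whole stably transfected HEK293 cells (>90% confluent) incubated 1 h at 37°C, 5% CO2, in DMEM with 0.1% BSA. […] Cells washed, lysed with NaOH/Triton X-100, and counted by gamma counter. Specific binding normalized to nonradioactive NDP-MSH. IC50 from duplicates in two experiments (mean ± SD). Fold difference taken against the Dap-containing parent control.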

[14] = target: Melanocortin receptor 4 (Mus musculus) (UniProt P56450); test: Ratio of IC50 for MDE6-82-1c to IC50 for test compound for displacement of [125I]-NDP-MSH from mouse melanocortin receptor 4 […] incubated for 1 hr by automatic gamma counting method
[15] = target: Melanocortin receptor 5 (Mus musculus) (UniProt P41149); test: Ratio of IC50 for MDE6-82-1c to IC50 for test compound for displacement of [125I]-NDP-MSH from mouse melanocortin receptor 5 […] incubated for 1 hr by automatic gamma counting method
Sequence of Melanocortin receptor 5 (Mus musculus) (P41149 whole entry): as the sequence (P41149 whole entry) above

Melanocortin receptor 4 [16] = target: T1, Melanocortin receptor 4; test: Ratio of IC50 for MDE6-82-1c to IC50 for test compound for displacement of [125I]-NDP-MSH from human melanocortin receptor 4 […] incubated for 1 hr by automatic gamma counting method; assay type: cell membranes
[17] = target: Melanocortin receptor 5 (Mus musculus) (UniProt P41149); test: Inverse agonist activity at mouse melanocortin receptor 5 expressed in HEK293 cells assessed as inhibition of basal cAMP accumulation at 100 uM incubated for 2 hrs by cAMP Alpha-screen assay relative to control; assay type: functional, cell-based; how it was run: as §1
Melanocortin receptor 5 [18] = target: T4, Melanocortin receptor 5; test: Antagonist activity at mouse melanocortin receptor 5 expressed in HEK293 cells assessed as inhibition of NDP-MSH-induced cAMP accumulation incubated for 2 hrs by cAMP Alpha-screen assay based Schild analysis; assay type: functional, cell-based; settings: read-out: pA2 (converted)
[19] = target: Melanocyte-stimulating hormone receptor (Mus musculus) (UniProt Q01727); test: Ratio of IC50 for MDE6-82-3c to IC50 for test compound for displacement of [125I]-NDP-MSH from mouse melanocortin receptor 1 expressed in HEK293 cell mebranes incubated for 1 hr by automatic gamma counting method; how it was run: as §2
[20] = target: Melanocortin receptor 5 (Mus musculus) (UniProt P41149); test: Inverse agonist activity at mouse melanocortin receptor 5 expressed in HEK293 cells assessed as inhibition of basal cAMP accumulation incubated for 2 hrs by cAMP Alpha-screen assay relative to control; assay type: functional, cell-based; settings: concentration not given here; how it was run: as §1
Melanocortin receptor 4 [21] = target: T1, Melanocortin receptor 4; test: Antagonist activity at human melanocortin receptor 4 expressed in HEK293 cells assessed as inhibition of NDP-MSH-induced cAMP accumulation incubated for 2 hrs by cAMP Alpha-screen assay based Schild analysis; assay type: functional, cell-based; settings: read-out: pA2 (converted)
[22] = target: Melanocortin receptor 3 (Mus musculus) (UniProt P33033); test: Agonist activity at mouse melanocortin receptor 3 expressed in HEK293 cells assessed as stimulation of cAMP accumulation at 100 uM incubated for 2 hrs by cAMP Alpha-screen assay relative to control; assay type: functional, cell-based
[23] = target: Melanocortin receptor 4 (Mus musculus) (UniProt P56450); test: Agonist activity at mouse melanocortin receptor 4 expressed in HEK293 cells assessed as stimulation of cAMP accumulation at 100 uM incubated for 2 hrs by cAMP Alpha-screen assay relative to control; assay type: functional, cell-based
Melanocortin receptor 4 [24] = target: T3, Melanocortin receptor 4; test: Antagonist activity at mouse melanocortin receptor 4 expressed in HEK293 cells assessed as inhibition of NDP-MSH-induced cAMP accumulation incubated for 2 hrs by cAMP Alpha-screen assay based Schild analysis; assay type: functional, cell-based; settings: read-out: pA2 (converted)

## C[C@@H]1NC(=O)[C@H](CC(N)=O)NC(=O)[C@H](Cc2ccccc2)NC(=O)[C@H](Cc2ccccc2)NC(=O)[C@H](Cc2c[nH]cn2)NC(=O)[C@@H]2CCCN2C(=O)[C@H]2CCCN2C(=O)[C@H](Cc2ccccc2)NC1=O
Melanocortin receptor 4 [1]
  Activity: Active
[2]
  Activity: 23%
Melanocortin receptor 3 [3]
  EC50: > 100 µM
Melanocortin receptor 3 [4]
  Kb: > 10 µM
Melanocortin receptor 4 [5]
  EC50: > 100 µM
Melanocortin receptor 5 [6]
  EC50: > 100 µM
[7]
  IC50: > 100 µM
Melanocortin receptor 3 [8]
  IC50: > 100 µM
[9]
  Ratio IC50: 300
Melanocortin receptor 5 [10]
  IC50: > 100 µM
Melanocortin receptor 4 [11]
  Ratio IC50: 300

## C[C@@H]1NC(=O)[C@H](CN)NC(=O)[C@H](Cc2ccccc2)NC(=O)[C@H](Cc2ccc(O)cc2)NC(=O)[C@H](CCCNC(=N)N)NC(=O)[C@@H]2CCCN2C(=O)[C@H]2CCCN2C(=O)[C@H](Cc2ccccc2)NC1=O (cyclo(RYF[Dap]AF[dP]P))
Melanocortin receptor 4 [1]
  Activity: Active
[2]
  Activity: 48%
Melanocortin receptor 3 [3]
  EC50: > 100 µM
Melanocortin receptor 4 [5]
  EC50: > 100 µM
Melanocortin receptor 5 [6]
  EC50: > 100 µM
[12]
  Ratio IC50: 4
[13]
  Ratio IC50: 9
[14]
  Ratio IC50: 70
[15]
  Ratio IC50: 20
Melanocortin receptor 4 [16]
  Ratio IC50: 100

## C[C@@H]1NC(=O)[C@H](CC(N)=O)NC(=O)[C@H](Cc2ccccc2)NC(=O)[C@H](Cc2ccccc2)NC(=O)[C@H](CS)NC(=O)[C@@H]2CCCN2C(=O)[C@H]2CCCN2C(=O)[C@H](Cc2ccccc2)NC1=O (cyclo(PCFFNAF[dP]))
Melanocortin receptor 4 [1]
  Activity: inactive
[2]
  Activity: 46%
Melanocortin receptor 3 [3]
  EC50: > 100 µM
Melanocortin receptor 3 [4]
  Kb: > 10 µM
Melanocortin receptor 4 [5]
  EC50: > 100 µM
[17]
  inhibition: 32%
Melanocortin receptor 5 [18]
  Kb: > 10 µM
[19]
  Ratio IC50: 3
Melanocortin receptor 3 [8]
  IC50: > 100 µM
[9]
  Ratio IC50: 90
Melanocortin receptor 5 [10]
  IC50: > 100 µM
Melanocortin receptor 4 [11]
  Ratio IC50: 300

## C[C@@H]1NC(=O)[C@H](CN)NC(=O)[C@H](Cc2ccccc2)NC(=O)[C@H](Cc2ccccc2)NC(=O)[C@H](CCCNC(=N)N)NC(=O)[C@@H]2CCCN2C(=O)[C@H]2CCCN2C(=O)[C@H](Cc2ccccc2)NC1=O
Melanocortin receptor 4 [1]
  Activity: Active
[20]
  inhibition: 15%

## C[C@@H]1NC(=O)[C@H](CN)NC(=O)[C@H](Cc2ccccc2)NC(=O)[C@H](Cc2ccccc2)NC(=O)[C@H](CS)NC(=O)[C@@H]2CCCN2C(=O)[C@H]2CCCN2C(=O)[C@H](Cc2ccccc2)NC1=O (cyclo(PCFF[Dap]AF[dP]))
Melanocortin receptor 4 [21]
  Kb: > 10 µM
Melanocortin receptor 4 [1]
  Activity: inactive
[22]
  Activity: 29%
Melanocortin receptor 3 [4]
  Kb: > 10 µM
[23]
  Activity: 42%
Melanocortin receptor 4 [24]
  Kb: > 10 µM
Melanocortin receptor 5 [6]
  EC50: > 100 µM
[12]
  Ratio IC50: 6
[13]
  Ratio IC50: 15
[14]
  Ratio IC50: 5200
Melanocortin receptor 5 [10]
  IC50: > 100 µM
Melanocortin receptor 4 [16]
  Ratio IC50: 2100
